Consider 2 compounds from ChEMBL document CHEMBL1255265, “Linezolid and tiamulin cross-resistance in Staphylococcus aureus mediated by point mutations in the peptidyl transferase center” (2008).

Assay [1] concerns Staphylococcus aureus. Put plainly: Antimicrobial activity against Staphylococcus aureus NRS121 clinical isolate harboring G2576U mutation in 23S rRNA by agar dilution method. In kind it is functional. In a few lines:
(§1)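 S. aureus MICs were determined by agar dilution per BSAC guidelines in Mueller-Hinton medium, without supplement.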
For orientation: In agar dilution the substance is mixed into plates at graded concentrations.

The test system of assay [2] is Escherichia coli. Put plainly: Antimicrobial activity against Escherichia coli KM85-86 harboring Lys157Gln mutation in rplC gene by agar dilution method in presence of 16 ug/ml polymyxin B nonapeptide. In kind it is functional. In outline:
(§2)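 MIC by agar dilution following BSAC guidelines in Mueller-Hinton medium. For E. coli, the medium was supplemented with 16 μg/ml polymyxin B nonapeptide to permeabilize the gram-negative envelope.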

The test system of assay [3] is Escherichia coli. Put plainly: Antimicrobial activity against Escherichia coli KM74 harboring U2500A mutation in 23S rRNA by agar dilution method in presence of 16 ug/ml polymyxin B nonapeptide. Type of assay: functional. In a few lines: as §2
Assay [4] concerns Escherichia coli. Put plainly: Antimicrobial activity wild type Escherichia coli SQ110 by agar dilution method. Type of assay: functional.
Assay [5] concerns Staphylococcus aureus. As to the kind of experiment: Antimicrobial activity against Staphylococcus aureus KM187+198 harboring G2576U mutation in 23S rRNA by agar dilution method. Type of assay: functional. In a few lines: as §1
Assay [6] concerns Staphylococcus aureus. As to the kind of experiment: Antimicrobial activity against Staphylococcus aureus NRS119 clinical isolate harboring G2576U mutation in 23S rRNA by agar dilution method. Type of assay: functional. In a few lines:
as §1

Assay [7] has as its system Staphylococcus aureus. Put plainly: Antimicrobial activity against Staphylococcus aureus NRS120 clinical isolate harboring G2576U mutation in 23S rRNA by agar dilution method. Type of assay: functional. In a few lines:
as §1

The test system of assay [8] is Escherichia coli. As to the kind of experiment: Antimicrobial activity against Escherichia coli KM89-94 harboring G2576U mutation in 23S rRNA by agar dilution method in presence of 16 ug/ml polymyxin B nonapeptide. Type of assay: functional. In a few lines:
as §2

Assay [9] deals with Escherichia coli. As to the kind of experiment: Antimicrobial activity against Escherichia coli KM75-84 harboring Gly153Arg mutation in rplC gene by agar dilution method in presence of 16 ug/ml polymyxin B nonapeptide. Type of assay: functional. In outline:
as §2

Assay [10] relates to Escherichia coli. Put plainly: Antimicrobial activity against Escherichia coli KM87-88 harboring Arg141Ser mutation in rplC gene by agar dilution method in presence of 16 ug/ml polymyxin B nonapeptide. In kind it is functional. In a few lines:
as §2

Assay [11] relates to Escherichia coli. As to the kind of experiment: Antimicrobial activity wild type Escherichia coli SQ110 by agar dilution method in presence of 16 ug/ml polymyxin B nonapeptide. Type of assay: functional. In a few lines:
as §2

Assay [12] relates to Escherichia coli. As to the kind of experiment: Antimicrobial activity against Escherichia coli KM55-68 harboring G2576U mutation in 23S rRNA by agar dilution method in presence of 16 ug/ml polymyxin B nonapeptide. In kind it is functional. In a few lines:
as §2

Assay [13] deals with Escherichia coli. Put plainly: Antimicrobial activity against Escherichia coli KM69-73 harboring G2447U mutation in 23S rRNA by agar dilution method in presence of 16 ug/ml polymyxin B nonapeptide.
The test system of assay [14] is Staphylococcus aureus. Put plainly: Antimicrobial activity against Staphylococcus aureus KM164-165 harboring Gly155Arg mutation in rplC gene by agar dilution method. In kind it is functional. In outline:
as §1

Assay [15] relates to Staphylococcus aureus. As to the kind of experiment: Antimicrobial activity against mutS-expressing Staphylococcus aureus RN4220 measured after 1 day of subculturing by agar dilution method. Type of assay: functional. The note with it: RN4220, 24 h. In a few lines: (§3)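 Resistant mutants were selected by serial subculture in Mueller-Hinton medium containing antibiotic, and time to emergence of resistance was recorded. MICs were determined by agar dilution per BSAC guidelines.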

Assay [16] relates to Staphylococcus aureus. As to the kind of experiment: Antimicrobial activity against tiamulin resistant Staphylococcus aureus 8325-4 after 1 day of subculturing by agar dilution method. The note with it: 8325-4, 24 h. Type of assay: functional. In outline:
as §3

Assay [17] concerns Staphylococcus aureus. Put plainly: Antimicrobial activity against Staphylococcus aureus KM168 harboring Arg149Ser mutation in rplC gene by agar dilution method. In kind it is functional. In outline:
as §1

Assay [18] deals with Staphylococcus aureus. As to the kind of experiment: Antimicrobial activity against Staphylococcus aureus KM166-167 harboring Ser158Leu mutation in rplC gene by agar dilution method. In kind it is functional. In outline: as §1
Assay [19] deals with Staphylococcus aureus. Put plainly: Antimicrobial activity against Staphylococcus aureus RN4220 by agar dilution method. In kind it is functional. In outline:
as §1

For assay [20], the system named is Staphylococcus aureus. Put plainly: Antimicrobial activity against wild type Staphylococcus aureus RN4220 measured after 2 days of subculturing by agar dilution method. In kind it is functional. The note with it: RN4220, 48 h. In outline: as §3
Assay [21] has as its system Escherichia coli. As to the kind of experiment: Antimicrobial activity against tiamulin resistant Escherichia coli SQ110 by agar dilution method. In kind it is functional.

By MIC is commonly meant the lowest concentration found to suppress growth.

≈ marks a conversion by molar mass, not a printed value.

In the case of `CC(=O)NC[C@H]1CN(c2ccc(N3CCOCC3)c(F)c2)C(=O)O1` [LINEZOLID], the MIC with Staphylococcus aureus [1] is 64 µg/mL (≈ 190 µM); in the assay with Escherichia coli [2], 16 µg/mL; with Escherichia coli [3], 64 µg/mL; with Escherichia coli [4] it was 256 µg/mL (≈ 759 µM); with Staphylococcus aureus [5] it was 64 µg/mL (≈ 190 µM); in the assay on Staphylococcus aureus [6], 64 µg/mL (≈ 190 µM). Moreover, the minimal inhibitory concentration (MIC) in the assay on Staphylococcus aureus [7] stood at 64 µg/mL (≈ 190 µM); with Escherichia coli [8], 64 µg/mL; in the assay with Escherichia coli [9] it was 16 µg/mL; with Escherichia coli [10], 16 µg/mL; with Escherichia coli [11], 16 µg/mL; in the assay with Escherichia coli [12], 64 µg/mL. Also, the minimal inhibitory concentration (MIC) in the assay with Escherichia coli [13] came out at 64 µg/mL.

In the case of `C=C[C@]1(C)C[C@@H](OC(=O)CSCCN(CC)CC)[C@]2(C)[C@H](C)CC[C@]3(CCC(=O)[C@H]32)[C@@H](C)[C@@H]1O` [TIAMULIN], the minimal inhibitory concentration (MIC) was 8 µg/mL (≈ 16.2 µM) against Staphylococcus aureus [14]; 32 µg/mL (≈ 64.8 µM) against Staphylococcus aureus [1]; 32 µg/mL in the assay on Escherichia coli [2]; 64 µg/mL in the assay with Escherichia coli [3]; 2 µg/mL (≈ 4.05 µM) in the assay on Staphylococcus aureus [15]; 1 µg/mL (≈ 2.03 µM) in the assay with Staphylococcus aureus [16]. The MIC was 16 µg/mL (≈ 32.4 µM) with Staphylococcus aureus [5]; 8 µg/mL (≈ 16.2 µM) in the assay on Staphylococcus aureus [17]; 32 µg/mL (≈ 64.8 µM) with Staphylococcus aureus [6]; 32 µg/mL (≈ 64.8 µM) against Staphylococcus aureus [7]; 16 µg/mL (≈ 32.4 µM) against Staphylococcus aureus [18]; 1 µg/mL (≈ 2.03 µM) with Staphylococcus aureus [19]. The minimal inhibitory concentration (MIC) is 64 µg/mL in the assay with Escherichia coli [8]; 1 µg/mL (≈ 2.03 µM) against Staphylococcus aureus [20]; 32 µg/mL in the assay on Escherichia coli [9]; 64 µg/mL in the assay with Escherichia coli [10]; 8 µg/mL with Escherichia coli [11]; 64 µg/mL with Escherichia coli [12]. For the same compound, the values for the MIC against Escherichia coli [21] and in the assay on Escherichia coli [13] were 128 µg/mL (≈ 259 µM) and 64 µg/mL, respectively.
